Counter-ions that a name gives are not always drawn.
Legend:
[1] = Liver microsomal stability, human; assay type: in vitro ADME; conditions: 1 μM, 0.5 mg/mL microsomal protein, NADPH, 37 °C
In short: (§1)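 Liver microsomes (human pool of 150 donors; dog, rat, mouse) at 0.5 mg/mL protein in 100 mM phosphate buffer pH 7.4 with test compound at 1 μM final, 37 °C. Started with NADPH regeneration system and stopped with ice-cold acetonitrile at 0 and 30 min. Supernatant analysed by LC-MS/MS. Percent parent remaining from peak areas against the 0 min sample (100 %), stopped before NADPH addition.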

CYP2C9 = CYP2C9 (Homo sapiens, UniProt P11712); assay: Cytochrome P450 inhibition assay, CYP2C9; assay type: in vitro ADME; conditions: CYP activity as % of control, 10 μM, human liver microsomes
[2] = Liver microsomal stability, rat; assay type: in vitro ADME; conditions: 1 μM, 0.5 mg/mL microsomal protein, NADPH, 37 °C
In short: as §1

CYP 3A4 = assay: Cytochrome P450 inhibition assay, CYP3A4; assay type: in vitro ADME; conditions: CYP activity as % of control, 10 μM, human liver microsomes
CYP1A2 = target: T1, CYP1A2 (Homo sapiens, UniProt P05177); assay: Cytochrome P450 inhibition assay, CYP1A2; assay type: in vitro ADME; conditions: CYP activity as % of control, 10 μM, human liver microsomes
T1 sequence (P05177 1-516): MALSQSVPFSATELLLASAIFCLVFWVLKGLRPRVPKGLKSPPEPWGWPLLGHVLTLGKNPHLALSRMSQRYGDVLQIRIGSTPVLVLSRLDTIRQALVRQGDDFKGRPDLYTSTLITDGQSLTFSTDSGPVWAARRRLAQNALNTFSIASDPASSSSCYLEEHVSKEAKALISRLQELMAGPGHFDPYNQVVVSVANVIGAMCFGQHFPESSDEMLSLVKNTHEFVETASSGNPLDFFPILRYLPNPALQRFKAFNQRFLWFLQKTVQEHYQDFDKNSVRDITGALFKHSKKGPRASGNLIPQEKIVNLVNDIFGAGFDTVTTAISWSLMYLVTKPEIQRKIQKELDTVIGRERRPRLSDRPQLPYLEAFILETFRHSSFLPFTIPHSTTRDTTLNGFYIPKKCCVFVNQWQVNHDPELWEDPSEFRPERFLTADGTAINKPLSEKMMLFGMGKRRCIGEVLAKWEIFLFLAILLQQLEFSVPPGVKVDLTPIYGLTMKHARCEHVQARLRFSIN

[3] = Liver microsomal stability, dog; assay type: in vitro ADME; conditions: 1 μM, 0.5 mg/mL microsomal protein, NADPH, 37 °C
In short: as §1

[4] = Liver microsomal stability, mouse; assay type: in vitro ADME; conditions: 1 μM, 0.5 mg/mL microsomal protein, NADPH, 37 °C
In short: as §1

CYP2D6 = CYP2D6 (Homo sapiens, UniProt P10635); assay: Cytochrome P450 inhibition assay, CYP2D6; assay type: in vitro ADME; conditions: CYP activity as % of control, 10 μM, human liver microsomes
CYP2C19 = CYP2C19 (Homo sapiens, UniProt P33261); assay: Cytochrome P450 inhibition assay, CYP2C19; assay type: in vitro ADME; conditions: CYP activity as % of control, 10 μM, human liver microsomes
panel of 468 kinases = assay: KINOMEscan kinome selectivity profiling; assay type: binding; conditions: KINOMEscan at 1 μM; 7c 468 kinases, TAE684 353 kinases

Sequence of CYP2C9 (P11712 whole entry): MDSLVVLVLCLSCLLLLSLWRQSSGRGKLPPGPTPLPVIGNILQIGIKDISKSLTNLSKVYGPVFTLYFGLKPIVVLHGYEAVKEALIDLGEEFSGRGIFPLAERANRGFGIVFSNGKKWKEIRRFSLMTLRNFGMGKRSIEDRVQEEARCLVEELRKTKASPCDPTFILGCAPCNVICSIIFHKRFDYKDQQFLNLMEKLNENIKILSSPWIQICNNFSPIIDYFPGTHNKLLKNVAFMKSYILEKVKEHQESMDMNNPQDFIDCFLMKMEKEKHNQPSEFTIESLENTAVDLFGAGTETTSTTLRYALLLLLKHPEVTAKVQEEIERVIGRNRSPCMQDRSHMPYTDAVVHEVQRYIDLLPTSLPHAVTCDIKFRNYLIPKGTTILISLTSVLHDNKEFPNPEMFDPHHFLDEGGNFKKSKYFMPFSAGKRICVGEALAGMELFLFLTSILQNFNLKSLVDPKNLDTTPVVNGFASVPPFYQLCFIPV
Sequence of CYP2D6 (P10635 whole entry): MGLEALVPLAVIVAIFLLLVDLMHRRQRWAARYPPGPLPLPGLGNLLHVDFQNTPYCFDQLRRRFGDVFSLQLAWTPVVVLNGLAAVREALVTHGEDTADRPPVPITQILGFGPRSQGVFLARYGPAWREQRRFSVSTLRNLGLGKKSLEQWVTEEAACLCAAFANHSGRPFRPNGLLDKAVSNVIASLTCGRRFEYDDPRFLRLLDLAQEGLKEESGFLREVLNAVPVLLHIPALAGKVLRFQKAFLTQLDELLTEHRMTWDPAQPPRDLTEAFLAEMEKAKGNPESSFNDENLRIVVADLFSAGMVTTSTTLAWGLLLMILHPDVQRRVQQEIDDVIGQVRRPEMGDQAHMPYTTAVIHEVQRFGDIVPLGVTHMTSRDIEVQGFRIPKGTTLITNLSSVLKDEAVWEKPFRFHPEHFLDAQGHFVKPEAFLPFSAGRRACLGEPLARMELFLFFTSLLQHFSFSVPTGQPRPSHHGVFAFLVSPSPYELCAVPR
Sequence of CYP2C19 (P33261 whole entry): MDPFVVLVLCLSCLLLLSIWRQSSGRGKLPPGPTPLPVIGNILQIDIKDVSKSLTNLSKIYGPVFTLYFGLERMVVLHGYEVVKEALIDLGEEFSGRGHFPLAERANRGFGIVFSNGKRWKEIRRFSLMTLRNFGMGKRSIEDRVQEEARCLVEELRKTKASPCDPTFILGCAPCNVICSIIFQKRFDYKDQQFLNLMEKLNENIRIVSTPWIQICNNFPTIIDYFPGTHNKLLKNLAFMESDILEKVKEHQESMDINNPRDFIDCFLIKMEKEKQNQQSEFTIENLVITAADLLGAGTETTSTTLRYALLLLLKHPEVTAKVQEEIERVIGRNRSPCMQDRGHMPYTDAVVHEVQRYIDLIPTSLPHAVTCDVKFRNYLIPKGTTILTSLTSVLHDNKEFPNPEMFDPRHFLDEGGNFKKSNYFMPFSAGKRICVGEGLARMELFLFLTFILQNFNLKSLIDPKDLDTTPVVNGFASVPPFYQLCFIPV

| SMILES | Liver microsomal stability (% remaining after 30 min) Human [1] [% remaining after 30 min] | Cytochrome P450 inhibition (% of control) 2C9 (CYP2C9) | Liver microsomal stability (% remaining after 30 min) Rat [2] [% remaining after 30 min] | Cytochrome P450 inhibition (% of control) 3A4 (CYP 3A4) | Cytochrome P450 inhibition (% of control) 1A2 (CYP1A2) | Liver microsomal stability (% remaining after 30 min) Dog [3] [% remaining after 30 min] | Liver microsomal stability (% remaining after 30 min) Mouse [4] [% remaining after 30 min] | Cytochrome P450 inhibition (% of control) 2D6 (CYP2D6) | Cytochrome P450 inhibition (% of control) 2C19 (CYP2C19) | S-score(1) (panel of 468 kinases) |
| --- | --- | --- | --- | --- | --- | --- | --- | --- | --- | --- |
| C=CC(=O)Nc1cc(Nc2ncc(I)c(Nc3ccccc3S(=O)(=O)N(C)C)n2)c(OC)cc1N(C)CCN(C)C [Compound 7l, N-(2-((2-(Dimethylamino)ethyl)(methyl)amino)-5-((4-((2-(N,N-dimethylsulfamoyl)phenyl)amino)-5-iodopyrimidin-2-yl)amino)-4-methoxyphenyl)acrylamide] | – | – | 12 | – | – | – | 12 | – | – | – |
| C=CC(=O)Nc1cc(Nc2ncc(I)c(Nc3ccccc3S(=O)(=O)C(C)C)n2)c(OC)cc1N(C)CCN(C)C [Compound 7d, N-(2-((2-(Dimethylamino)ethyl)(methyl)amino)-5-((5-iodo-4-((2-(isopropylsulfonyl)phenyl)amino)pyrimidin-2-yl)amino)-4-methoxyphenyl)acrylamide] | 14 | 88 % of control | 14 | 47 % of control | 81 % of control | 19 | 10 | 82 % of control | 86 % of control | – |
| COc1cc(N2CCC(N3CCN(C)CC3)CC2)ccc1Nc1ncc(Cl)c(Nc2ccccc2S(=O)(=O)C(C)C)n1 [TAE684, reference compound] | – | – | – | – | – | – | – | – | – | 0.37 |
| C=CC(=O)Nc1cc(Nc2ncc(F)c(Nc3ccccc3S(=O)(=O)N(C)C)n2)c(OC)cc1N(C)CCN(C)C [Compound 7j, N-(2-((2-(Dimethylamino)ethyl)(methyl)amino)-5-((4-((2-(N,N-dimethylsulfamoyl)phenyl)amino)-5-fluoropyrimidin-2-yl)amino)-4-methoxyphenyl)acrylamide] | – | – | 7 | – | >100 % of control | – | 10 | >100 % of control | 91 % of control | – |
| C=CC(=O)Nc1cc(Nc2ncc(Cl)c(Nc3ccccc3S(=O)(=O)N(C)C)n2)c(OC)cc1N(C)CCN(C)C [Compound 7k, N-(5-((5-Chloro-4-((2-(N,N-dimethylsulfamoyl)phenyl)amino)pyrimidin-2-yl)amino)-2-((2-(dimethylamino)ethyl)(methyl)amino)-4-methoxyphenyl)acrylamide] | – | – | – | – | – | 31 | – | – | – | – |

Further lines, with some results ahead:

| Liver microsomal stability (% remaining after 30 min) Human [1] [% remaining after 30 min] | Cytochrome P450 inhibition (% of control) 2C9 (CYP2C9) | Liver microsomal stability (% remaining after 30 min) Rat [2] [% remaining after 30 min] | Cytochrome P450 inhibition (% of control) 3A4 (CYP 3A4) | Cytochrome P450 inhibition (% of control) 1A2 (CYP1A2) | Liver microsomal stability (% remaining after 30 min) Dog [3] [% remaining after 30 min] | Liver microsomal stability (% remaining after 30 min) Mouse [4] [% remaining after 30 min] | Cytochrome P450 inhibition (% of control) 2D6 (CYP2D6) | Cytochrome P450 inhibition (% of control) 2C19 (CYP2C19) | SMILES | S-score(1) (panel of 468 kinases) |
| --- | --- | --- | --- | --- | --- | --- | --- | --- | --- | --- |
| 65 | >100 % of control | 81 | 88 % of control | 91 % of control | – | – | – | – | C=CC(=O)Nc1cc(Nc2ncc(I)c(Nc3ccccc3P(C)(C)=O)n2)c(OC)cc1N(C)CCN(C)C [Compound 7h, N-(2-((2-(Dimethylamino)ethyl)(methyl)amino)-5-((4-((2-(dimethylphosphoryl)phenyl)amino)-5-iodopyrimidin-2-yl)amino)-4-methoxyphenyl)acrylamide trifluoroacetate salt] | – |
| 5 | 90 % of control | 22 | 40 % of control | 80 % of control | 48 | 8 | 67 % of control | 87 % of control | C=CC(=O)Nc1cc(Nc2nccc(Nc3ccccc3S(=O)(=O)C(C)C)n2)c(OC)cc1N(C)CCN(C)C [Compound 7a, N-(2-((2-(Dimethylamino)ethyl)(methyl)amino)-5-((4-((2-(isopropylsulfonyl)phenyl)amino)pyrimidin-2-yl)amino)-4-methoxyphenyl)acrylamide] | – |
| 10 | 88 % of control | – | – | 82 % of control | – | 5 | – | – | C=CC(=O)Nc1cc(Nc2nccc(Nc3ccccc3S(=O)(=O)N(C)C)n2)c(OC)cc1N(C)CCN(C)C [Compound 7i, N-(2-((2-(Dimethylamino)ethyl)(methyl)amino)-5-((4-((2-(N,N-dimethylsulfamoyl)phenyl)amino)pyrimidin-2-yl)amino)-4-methoxyphenyl)acrylamide] | – |
| 61 | >100 % of control | 76 | 91 % of control | 93 % of control | – | 66 | – | – | C=CC(=O)Nc1cc(Nc2ncc(Cl)c(Nc3ccccc3P(C)(C)=O)n2)c(OC)cc1N(C)CCN(C)C [Compound 7g, N-(5-((5-Chloro-4-((2-(dimethylphosphoryl)phenyl)amino)pyrimidin-2-yl)amino)-2-((2-(dimethylamino)ethyl)(methyl)amino)-4-methoxyphenyl)acrylamide trifluoroacetate salt] | – |
| 84 | >100 % of control | 87 | >100 % of control | >100 % of control | 87 | 80 | >100 % of control | >100 % of control | C=CC(=O)Nc1cc(Nc2ncc(F)c(Nc3ccccc3P(C)(C)=O)n2)c(OC)cc1N(C)CCN(C)C [Compound 7f, N-(2-((2-(Dimethylamino)ethyl)(methyl)amino)-5-((4-((2-(dimethylphosphoryl)phenyl)amino)-5-fluoropyrimidin-2-yl)amino)-4-methoxyphenyl)acrylamide trifluoroacetate salt] | – |
| 70 | 90 % of control | 78 | 89 % of control | 84 % of control | 73 | 76 | 87 % of control | >100 % of control | C=CC(=O)Nc1cc(Nc2nccc(Nc3ccccc3P(C)(C)=O)n2)c(OC)cc1N(C)CCN(C)C [Compound 7e, N-(2-((2-(Dimethylamino)ethyl)(methyl)amino)-5-((4-((2-(dimethylphosphoryl)phenyl)amino)pyrimidin-2-yl)amino)-4-methoxyphenyl)acrylamide trifluoroacetate salt] | – |
| 26 | 94 % of control | 11 | 51 % of control | 91 % of control | 27 | 15 | 95 % of control | 93 % of control | C=CC(=O)Nc1cc(Nc2ncc(F)c(Nc3ccccc3S(=O)(=O)C(C)C)n2)c(OC)cc1N(C)CCN(C)C [Compound 7b, N-(2-((2-(Dimethylamino)ethyl)(methyl)amino)-5-((5-fluoro-4-((2-(isopropylsulfonyl)phenyl)amino)pyrimidin-2-yl)amino)-4-methoxyphenyl)acrylamide] | – |

Reference: paper PMC5800871 (European journal of medicinal chemistry, 2017)
